From ChEMBL document CHEMBL1127345, “Synthesis, binding properties, and 18F labeling of fluorocarazolol, a high-affinity beta-adrenergic receptor antagonist” (J Med Chem, 1994)

How the values were obtained:
Mus musculus [1] = experiment: The in vivo tissue distribution of mouse blood without Propranolol preadministration in 90 min, value was fractional dose per fractional body weight of the organ; settings: 1.5 h
Mus musculus [2] = experiment: The in vivo tissue distribution of mouse liver without Propranolol preadministration in 40 min, value was fractional dose per fractional body weight of the organ
Mus musculus [3] = experiment: The in vivo tissue distribution of mouse kidney with Propranolol administration after 10 min, value was fractional dose per fractional body weight of the organ; assay type: ADME, organism-based
In short: (§1)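 Male CF-1 mice (25–30 g), given 2 mg sodium pentobarbital ip 30 min before tracer. Blocked groups received propranolol iv by tail vein, 0.1 mL of 1 mg/mL. About 30 min later, 0.1 mL of [18F]tracer (1–2 mCi/mL) was injected by tail vein. Mice were killed by cervical dislocation at set times, and organs were weighed and counted. Uptake is %ID/g × body weight/100, average ± SD; n=5 for heart, brain, blood, lung, kidney, liver and bone.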

Mus musculus [4] = experiment: The in vivo tissue distribution of mouse lung without Propranolol preadministration in 60 min, value was fractional dose per fractional body weight of the organ; settings: 1 h
Mus musculus [5] = experiment: The in vivo tissue distribution of mouse bone with Propranolol administration after 60 min, value was fractional dose per fractional body weight of the organ; assay type: ADME, organism-based, Bone element; settings: 1 h
In short: (§2)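 Male CF-1 mice (25–30 g), anesthetised with 2 mg sodium pentobarbital ip 30 min before tracer. Where blocked, propranolol iv via tail vein (0.1 mL of […]; […]) about 30 min before tracer. Tracer given by tail vein, 0.1 mL at 1–2 mCi/mL. Mice killed by cervical dislocation at set times, organs weighed and counted. %ID/g × body weight/100 gives unitless uptake. Heart, brain, blood, lung, kidney, liver and bone n=5; average ± SD.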

Mus musculus [6] = experiment: The in vivo tissue distribution of mouse lung with Propranolol administration after 40 min, value was fractional dose per fractional body weight of the organ; assay type: ADME, organism-based
In short: (§3)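 Male CF-1 mice (25–30 g) anaesthetised with 2 mg sodium pentobarbital ip; blocked group given 0.1 mL of […] propranolol iv via tail vein (200 μg, 6.6 mg/kg), tracer 30 min later. 0.1 mL of 1–2 mCi/mL [18F]-labelled enantiomer iv via tail vein; killed by cervical dislocation, organs weighed and counted against weighed standards. %ID/g × body weight/100 gives unitless uptake; five mice per point (heart, blood, lung, kidney, liver, bone); mean ± SD.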

Mus musculus [7] = experiment: The in vivo tissue distribution of mouse brain without Propranolol preadministration in 180 min, value was fractional dose per fractional body weight of the organ; settings: 3 h
Mus musculus [8] = experiment: The in vivo tissue distribution of mouse kidney without Propranolol preadministration in 90 min, value was fractional dose per fractional body weight of the organ; settings: 1.5 h
Mus musculus [9] = experiment: The in vivo tissue distribution of mouse brain with Propranolol administration after 60 min, value was fractional dose per fractional body weight of the organ; assay type: ADME, organism-based; settings: 1 h
In short: as §2

Mus musculus [10] = experiment: The in vivo tissue distribution of mouse blood with Propranolol administration after 20 min, value was fractional dose per fractional body weight of the organ; assay type: ADME, organism-based
In short: as §2

Mus musculus [11] = experiment: The in vivo tissue distribution of mouse liver with Propranolol administration after 20 min, value was fractional dose per fractional body weight of the organ; assay type: ADME, organism-based
In short: as §1

Mus musculus [12] = experiment: The in vivo tissue distribution of mouse lung without Propranolol preadministration in 10 min, value was fractional dose per fractional body weight of the organ
Mus musculus [13] = experiment: The in vivo tissue distribution of mouse kidney with Propranolol administration after 120 min, value was fractional dose per fractional body weight of the organ; assay type: ADME, organism-based; settings: 2 h
In short: as §2

Mus musculus [14] = experiment: The in vivo tissue distribution of mouse liver with Propranolol administration after 10 min, value was fractional dose per fractional body weight of the organ; assay type: ADME, organism-based
In short: as §1

Mus musculus [15] = experiment: The in vivo tissue distribution of mouse bone without Propranolol preadministration in 120 min, value was fractional dose per fractional body weight of the organ; settings: 2 h
Mus musculus [16] = experiment: The in vivo tissue distribution of mouse blood with Propranolol preadministration in 10 min, value was fractional dose per fractional body weight of the organ; assay type: ADME, organism-based
In short: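 Male CF-1 mice, 25–30 g, anesthetized with 2 mg sodium pentobarbital ip. Propranolol pretreatment was 0.1 mL of 1 mg/mL iv by tail vein. About 30 min later, 0.1 mL of 1–2 mCi/mL [18F]tracer was given by tail vein. Mice were killed by cervical dislocation at set times. Organs were weighed and counted against weighed dose standards. %ID/g × body weight/100 gave fractional dose per fractional body weight. Blood and heart n=5.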

Mus musculus [17] = experiment: The in vivo tissue distribution of mouse brain with Propranolol preadministration in 90 min, value was fractional dose per fractional body weight of the organ; assay type: ADME, organism-based; settings: 1.5 h
In short: as §2

Mus musculus [18] = experiment: The in vivo tissue distribution of mouse bone with Propranolol preadministration in 60 min, value was fractional dose per fractional body weight of the organ; assay type: ADME, organism-based, Bone element; settings: 1 h
In short: as §2

Mus musculus [19] = experiment: The in vivo tissue distribution of mouse kidney with Propranolol administration after 180 min, value was fractional dose per fractional body weight of the organ; assay type: ADME, organism-based; settings: 3 h
In short: as §2

Mus musculus [20] = experiment: The in vivo tissue distribution of mouse kidney with Propranolol administration after 60 min, value was fractional dose per fractional body weight of the organ; assay type: ADME, organism-based; settings: 1 h
In short: as §3

Mus musculus [21] = experiment: The in vivo tissue distribution of mouse lung with Propranolol administration after 180 min, value was fractional dose per fractional body weight of the organ; assay type: ADME, organism-based; settings: 3 h
In short: as §2

Mus musculus [22] = experiment: The in vivo tissue distribution of mouse kidney without Propranolol preadministration in 60 min, value was fractional dose per fractional body weight of the organ; settings: 1 h
Mus musculus [23] = experiment: The in vivo tissue distribution of mouse liver with Propranolol administration after 180 min, value was fractional dose per fractional body weight of the organ; assay type: ADME, organism-based; settings: 3 h
In short: as §3

Mus musculus [24] = experiment: The in vivo tissue distribution of mouse blood with Propranolol administration after 60 min, value was fractional dose per fractional body weight of the organ; assay type: ADME, organism-based; settings: 1 h
In short: as §2

Mus musculus [25] = experiment: The in vivo tissue distribution of mouse bone with Propranolol administration after 40 min, value was fractional dose per fractional body weight of the organ; assay type: ADME, organism-based, Bone element
In short: as §2

Mus musculus [26] = experiment: The in vivo tissue distribution of mouse lung without Propranolol preadministration in 40 min, value was fractional dose per fractional body weight of the organ
Mus musculus [27] = experiment: The in vivo tissue distribution of mouse bone with Propranolol administration after 90 min, value was fractional dose per fractional body weight of the organ; assay type: ADME, organism-based, Bone element; settings: 1.5 h
In short: as §2

Mus musculus [28] = experiment: The in vivo tissue distribution of mouse heart with Propranolol preadministration in 120 min, value was fractional dose per fractional body weight of the organ; assay type: ADME, organism-based; settings: 2 h
In short: as §3

Mus musculus [29] = experiment: The in vivo tissue distribution of mouse bone with Propranolol administration after 120 min, value was fractional dose per fractional body weight of the organ; assay type: ADME, organism-based, Bone element; settings: 2 h
In short: as §1

Mus musculus [30] = experiment: The in vivo tissue distribution of mouse bone with Propranolol preadministration in 40 min, value was fractional dose per fractional body weight of the organ; assay type: ADME, organism-based, Bone element
In short: as §2

Mus musculus [31] = experiment: The in vivo tissue distribution of mouse heart without Propranolol preadministration in 20 min, value was fractional dose per fractional body weight of the organ

Compound | Dose/organ (Mus musculus [1]) | Dose/organ (Mus musculus [2]) | Dose/organ (Mus musculus [3]) | Dose/organ (Mus musculus [4]) | Dose/organ (Mus musculus [5]) | Dose/organ (Mus musculus [6]) | Dose/organ (Mus musculus [7]) | Dose/organ (Mus musculus [8]) | Dose/organ (Mus musculus [9]) | Dose/organ (Mus musculus [10]) | Dose/organ (Mus musculus [11]) | Dose/organ (Mus musculus [12]) | Dose/organ (Mus musculus [13]) | Dose/organ (Mus musculus [14]) | Dose/organ (Mus musculus [15]) | Dose/organ (Mus musculus [16]) | Dose/organ (Mus musculus [17]) | Dose/organ (Mus musculus [18]) | Dose/organ (Mus musculus [19]) | Dose/organ (Mus musculus [20]) | further results
CC(C[18F])NC[C@H](O)COc1cccc2[nH]c3ccccc3c12 (some centres not stated) | 0.66 | 1.7 | 4.18 | 5.34 | 1.1 | 1.98 | 0.67 | 1.33 | 0.25 | 0.43 | 1.85 | 6.4 | 0.38 | 2.89 | 1.08 | 0.56 | 0.8 | 0.72 | 0.35 | 1.28 | Dose/organ (Mus musculus [21]): 0.72; Dose/organ (Mus musculus [22]): 1.39; Dose/organ (Mus musculus [23]): 0.59; Dose/organ (Mus musculus [24]): 0.25; Dose/organ (Mus musculus [25]): 0.64; Dose/organ (Mus musculus [26]): 6.16; Dose/organ (Mus musculus [27]): 0.72; Dose/organ (Mus musculus [28]): 0.45; Dose/organ (Mus musculus [29]): 1.42; Dose/organ (Mus musculus [30]): 0.71; Dose/organ (Mus musculus [31]): 0.91
CC(C[18F])NC[C@@H](O)COc1cccc2[nH]c3ccccc3c12 (some centres not stated) | 0.43 | 3 | 5.1 | 2.39 | 1.15 | 2 | 0.08 | 1.5 | 0.62 | 0.57 | 3 | 8.13 | 0.63 | 3.14 | 0.78 | 0.57 | 0.35 | 1.08 | 0.33 | 1.67 | Dose/organ (Mus musculus [21]): 0.26; Dose/organ (Mus musculus [22]): 2.63; Dose/organ (Mus musculus [23]): 0.5; Dose/organ (Mus musculus [24]): 0.63; Dose/organ (Mus musculus [25]): 0.83; Dose/organ (Mus musculus [26]): 3.29; Dose/organ (Mus musculus [27]): 1.57; Dose/organ (Mus musculus [28]): 0.28; Dose/organ (Mus musculus [29]): 1.98; Dose/organ (Mus musculus [30]): 0.95; Dose/organ (Mus musculus [31]): 0.81
